Assay results reported in ChEMBL document CHEMBL4043131, “New prodrugs of two pyrimidine acyclic nucleoside phosphonates: Synthesis and antiviral activity” (Bioorg Med Chem, 2017).
The source made the active and inactive calls. No cut-off for these calls is given here.

Assays:
Human alphaherpesvirus 1 [1] = assay: Antiviral activity against wild type Herpes simplex virus 1 KOS infected in HEL cells assessed as inhibition of virus-induced cytopathic effect; assay type: functional, cell-based; conditions: Human alphaherpesvirus 1, KOS
Human alphaherpesvirus 2 = assay: Antiviral activity against Herpes simplex virus 2 G infected in HEL cells assessed as inhibition of virus-induced cytopathic effect; assay type: functional, cell-based; conditions: Human alphaherpesvirus 2, strain G
Procedure, shortened: (§1)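 Confluent cell monolayers were infected with 100 CCID50 of virus (1 CCID50 = dose infecting 50% of cultures) and incubated with varying compound concentrations. Cytopathicity was scored once complete in untreated infected controls.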

Human alphaherpesvirus 1 [2] = assay: Antiviral activity against thymidine kinase-deficient ACV-resistant Herpes simplex virus 1 KOS infected in HEL cells assessed as inhibition of virus-induced cytopathic effect; assay type: functional, cell-based; conditions: Human alphaherpesvirus 1, KOS
Human alphaherpesvirus 3 [3] = assay: Antiviral activity against wild type thymidine kinase expressing Varicella-Zoster virus Oka infected in HEL cells assessed as inhibition of virus-induced plaque formation; assay type: functional, cell-based; conditions: Human alphaherpesvirus 3, Oka
Procedure, shortened: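 Confluent HEL cultures were inoculated with 20 PFU of VZV and incubated with varying compound concentrations. Plaques were counted once formation was complete in untreated infected controls.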

Human alphaherpesvirus 3 [4] = assay: Antiviral activity against wild type thymidine kinase-deficient Varicella-Zoster virus 07-1 infected in HEL cells assessed as inhibition of virus-induced plaque formation; assay type: functional, cell-based; conditions: Human alphaherpesvirus 3, 07-1, HEL
Procedure, shortened: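 HEL fibroblast monolayers were infected with 20 PFU of VZV and kept with varying compound concentrations. Plaques were counted once formation was complete in untreated infected controls.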

Human betaherpesvirus 5 [5] = assay: Antiviral activity against Human cytomegalovirus AD169 infected in HEL cells assessed as inhibition of virus-induced cytopathic effect; assay type: functional, cell-based; conditions: Human betaherpesvirus 5, AD169, HEL; procedure, shortened: as §1
Human betaherpesvirus 5 [6] = assay: Antiviral activity against Human cytomegalovirus Davis infected in HEL cells assessed as inhibition of virus-induced cytopathic effect; assay type: functional, cell-based; conditions: Human betaherpesvirus 5, Davis; procedure, shortened: as §1
Vaccinia virus = assay: Antiviral activity against Vaccinia virus Lederle infected in HEL cells assessed as inhibition of virus-induced cytopathic effect; assay type: functional, cell-based; conditions: Orthopoxvirus vaccinia
HEL = assay: (§2) Cytotoxicity against HEL cells assessed as reduction in cell growth after 3 days by coulter counter method; assay type: cell-based; conditions: human, hel, 72 h
Procedure, shortened: (§3)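 HEL cells were seeded at 5 × 10³ cells/well and grown for 24 h, then given medium containing graded compound concentrations. After 3 days at 37 °C, cells were counted by Coulter counter.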

[7] = tested on: Vesicular stomatitis virus; assay: Antiviral activity against Vesicular stomatitis virus infected in HEL cells assessed as inhibition of virus-induced cytopathic effect; assay type: functional, cell-based
Coxsackievirus B4 = assay: Antiviral activity against Coxsackie virus B4 infected in human HeLA cells assessed as inhibition of virus-induced cytopathic effect; assay type: functional, cell-based; procedure, shortened: as §1
[8] = Antiviral activity against Respiratory syncytial virus A strain long infected in human HeLA cells assessed as inhibition of virus-induced cytopathic effect; assay type: functional, cell-based; procedure, shortened: as §1
Human respirovirus 3 = assay: Antiviral activity against Parainfluenza virus 3 infected in African green monkey Vero cells assessed as inhibition of virus-induced cytopathic effect; assay type: functional; procedure, shortened: as §1
[9] = tested on: Mammalian orthoreovirus 1; assay: Antiviral activity against Reovirus-1 infected in African green monkey Vero cells assessed as inhibition of virus-induced cytopathic effect; assay type: functional; procedure, shortened: as §1
Sindbis virus = assay: Antiviral activity against Sindbis virus infected in African green monkey Vero cells assessed as inhibition of virus-induced cytopathic effect; assay type: functional; procedure, shortened: as §1
Punta Toro virus = assay: Antiviral activity against Punta Toro virus infected in African green monkey Vero cells assessed as inhibition of virus-induced cytopathic effect; assay type: functional; procedure, shortened: as §1
Feline coronavirus = assay: Antiviral activity against Feline coronavirus infected in CRFK cells assessed as inhibition of virus-induced cytopathic effect; assay type: functional, cell-based
[10] = Selectivity index, ratio of CC50 for HEL cells to EC50 for Human cytomegalovirus AD169 infected in HEL cells; assay type: toxicity, cell-based; conditions: read-out: Ratio CC50/EC50
[11] = Selectivity index, ratio of CC50 for HEL cells to EC50 for wild type Herpes simplex virus 1 KOS infected in HEL cells; assay type: toxicity, cell-based; conditions: human, read-out: Ratio CC50/EC50
Procedure, shortened: (§4)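 EC50 is the concentration halving cytopathicity in HEL cells infected with 100 CCID50 HSV. […] Cells were counted by Coulter counter, and CC50 was read from plots of cell number (% of untreated) versus concentration. SI = CC50/EC50.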

[12] = Selectivity index, ratio of CC50 for HEL cells to EC50 for Herpes simplex virus 2 G infected in HEL cells; assay type: toxicity, cell-based; conditions: human, read-out: Ratio CC50/EC50; procedure, shortened: as §4
[13] = Selectivity index, ratio of CC50 for HEL cells to EC50 for thymidine kinase-deficient ACV-resistant Herpes simplex virus 1 KOS infected in HEL cells; assay type: toxicity, cell-based; conditions: human, read-out: Ratio CC50/EC50; procedure, shortened: as §4
[14] = Selectivity index, ratio of CC50 for HEL cells to EC50 for wild type thymidine kinase expressing Varicella-Zoster virus Oka infected in HEL cells; assay type: toxicity, cell-based; conditions: human, read-out: Ratio CC50/EC50
[15] = Selectivity index, ratio of CC50 for HEL cells to EC50 for wild type thymidine kinase-deficient Varicella-Zoster virus 07-1 infected in HEL cells; assay type: toxicity, cell-based; conditions: human, read-out: Ratio CC50/EC50
[16] = Selectivity index, ratio of CC50 for HEL cells to EC50 for Human cytomegalovirus Davis infected in HEL cells; assay type: toxicity, cell-based; conditions: read-out: Ratio CC50/EC50
Influenza A virus = assay: Antiviral activity against Influenza A virus (H1N1) infected in HEL cells assessed as inhibition of virus-induced cytopathic effect; assay type: functional, cell-based
Influenza A virus H3N2 = assay: Antiviral activity against Influenza A virus H3N2 infected in HEL cells assessed as inhibition of virus-induced cytopathic effect; assay type: functional, cell-based
Influenza B virus = assay: Antiviral activity against influenza B virus infected in HEL cells assessed as inhibition of virus-induced cytopathic effect; assay type: functional, cell-based
[17] = Cytotoxicity against HEL cells assessed as alteration of cell morphology by microscopic analysis; assay type: cell-based; conditions: human
Procedure, shortened: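 MCC is the lowest compound concentration causing a microscopically detectable alteration of cell morphology.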

[18] = as §2; assay type: cell-based; conditions: human, HEL cells; procedure, shortened: as §3

Row | Compound | EC50 (Human alphaherpesvirus 1 [1]) [nM] | EC50 (Human alphaherpesvirus 2) [nM] | EC50 (Human alphaherpesvirus 1 [2]) [nM] | EC50 (Human alphaherpesvirus 3 [3]) [nM] | EC50 (Human alphaherpesvirus 3 [4]) [nM] | EC50 (Human betaherpesvirus 5 [5]) [µM] | EC50 (Human betaherpesvirus 5 [6]) [µM] | EC50 (Vaccinia virus) [µM] | CC50 (HEL) [µM] | Activity [7] | Activity (Coxsackievirus B4) | Activity [8] | Activity (Human respirovirus 3) | Activity [9] | Activity (Sindbis virus) | Activity (Punta Toro virus) | Activity (Feline coronavirus) | Activity (Influenza A virus) | Activity (Influenza A virus H3N2) | Activity (Influenza B virus) | other results
1 | CC(C)(C)C(=O)OCOP(=O)(COCCn1cnc(N)nc1=O)OCOC(=O)C(C)(C)C | 840 | 1260 | 730 | 650 | 1320 | 3.24 | 0.97 | 152 | 46 | inactive | inactive | inactive | inactive | inactive | inactive | inactive | inactive | inactive | inactive | inactive | selectivity ratio [10]: 14 to 47; selectivity ratio [11]: 37 to 63; selectivity ratio [12]: 37 to 63; selectivity ratio [13]: 37 to 63; selectivity ratio [14]: 35 to 71; selectivity ratio [15]: 35 to 71; selectivity ratio [16]: 14 to 47
2 | CC(C)OC(=O)OCOP(=O)(COCCOc1cc(N)nc(N)n1)OCOC(=O)OC(C)C | – | 1010 | – | 320 | 290 | 90.1 | 86.3 | – | – | – | inactive | inactive | inactive | inactive | inactive | inactive | inactive | – | – | – | MCC [17]: > 202 µM; CC50 at 72 h [18]: 15.1 µM
3 | CCCCCCCCCCCCCCCCNC(=O)[C@@H](N)Cc1ccc(OP(=O)(COCCn2cnc(N)nc2=O)Oc2ccc(C[C@H](N)C(=O)NCCCCCCCCCCCCCCCC)cc2)cc1 | 600 | 400 | 400 | 580 | 290 | 2.16 | 0.48 | > 100 | – | inactive | inactive | inactive | inactive | inactive | inactive | inactive | inactive | inactive | inactive | inactive | selectivity ratio [10]: 13 to 56; selectivity ratio [11]: 45 to 68; selectivity ratio [12]: 45 to 68; selectivity ratio [13]: 45 to 68; selectivity ratio [14]: 47 to 93; selectivity ratio [15]: 47 to 93; selectivity ratio [16]: 13 to 56
4 | CCOC(=O)[C@H](C)NP(=O)(COCCOc1cc(N)nc(N)n1)N[C@@H](C)C(=O)OCC | 3900 | 3460 | 6300 | 560 | 1690 | 28.4 | 17 | 157 | 25.9 | inactive | inactive | inactive | inactive | inactive | inactive | inactive | inactive | inactive | inactive | inactive | selectivity ratio [10]: ≤ 1; selectivity ratio [11]: 4 to 15; selectivity ratio [12]: 4 to 15; selectivity ratio [13]: 4 to 15; selectivity ratio [14]: 15 to 52; selectivity ratio [15]: 15 to 52; selectivity ratio [16]: ≤ 1
5 | CCOC(=O)[C@H](Cc1ccccc1)NP(=O)(COCCn1cnc(N)nc1=O)N[C@@H](Cc1ccccc1)C(=O)OCC | 32500 | 39500 | 42000 | 29400 | 26800 | 15.5 | 7.5 | > 100 | > 100 | inactive | inactive | inactive | inactive | inactive | inactive | inactive | inactive | inactive | inactive | inactive | MCC [17]: > 100 µM
6 | CCCCCCCCCCCCCCCCCCOCCOP(=O)(O)COCCn1cnc(N)nc1=O | 350 | 150 | 200 | 320 | 790 | 1.12 | 0.24 | > 100 | 79.2 | inactive | inactive | inactive | inactive | inactive | inactive | inactive | inactive | inactive | inactive | inactive | selectivity ratio [10]: 71 to 330; selectivity ratio [11]: 226 to 528; selectivity ratio [12]: 226 to 528; selectivity ratio [13]: 226 to 528; selectivity ratio [14]: 100 to 248; selectivity ratio [15]: 100 to 248; selectivity ratio [16]: 71 to 330
